This note sets out measurements from ChEMBL document CHEMBL1153046, “Synthesis and antitumor activity of substituted triazolo[4,3-a]pyrimidin-6-sulfonamide with an incorporated thiazolidinone moiety” (2009).

One may read the GI50 as the concentration giving 50% growth inhibition. The low end stands for greater sensitivity of the cells, the high end for lower sensitivity of the cells. A word on the TGI: it is the concentration at which net growth stops. Low values mean more potent growth arrest, high ones less potent growth arrest.

This assay concerns OVCAR-3. As to the kind of experiment: Growth inhibition of human OVCAR-3 cells after 48 hrs by sulforhodamine B assay. The class given is functional. The settings on record: OVCAR-3, 48 h. In outline:
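NCI 60-cell-line panel. Cells are grown in RPMI1640 with 5% fetal calf serum and 2 mM L-glutamine, seeded at a density set by growth characteristics, and preincubated 24 h. Compound is tested at a minimum of five concentrations at 10-fold dilution, with 48 h continuous exposure. Viability is read by sulforhodamine B protein assay. GI50, TGI and LC50 come from dose-response curves.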
On the technique in general: The SRB assay estimates cell density from bound dye.
Take `COc1ccc(/C=N/c2nc3[nH]nc(C)n3c(=O)c2S(=O)(=O)NN2C(=O)C(CN3CCN(C)CC3)SC2c2ccc(OC)cc2)cc1` (configuration not stated): halving of growth (GI50) required 21.5 µM, the LC50 (concentration killing 50% of cells) stood at 75.3 µM and net growth stopped (TGI) at 40.2 µM.
Regarding `COc1ccc(/C=N/c2nc3[nH]nc(C)n3c(=O)c2S(=O)(=O)NN2C(=O)C(CN3CCN(C)CC3)SC2c2cccs2)cc1` (configuration not stated), the GI50 came to 0.88 µM, the LC50 (concentration killing 50% of cells) is greater than 100 µM and the TGI was greater than 100 µM.
`COc1ccc(/C=N/c2nc3[nH]nc(C)n3c(=O)c2S(=O)(=O)NN2C(=O)C(CN3CCOCC3)SC2c2cccs2)cc1` (configuration not stated) came in with a 50% growth inhibitory concentration (GI50) of 3.6 µM, an LC50 (concentration killing 50% of cells) greater than 100 µM and a TGI greater than 100 µM.
Molecule `COc1ccc(/C=N/c2nc3[nH]nc(C)n3c(=O)c2S(=O)(=O)NN2C(=O)C(CN3CCOCC3)SC2c2ccc(OC)cc2)cc1` (configuration not stated) displayed a GI50 of 22.5 µM, an LC50 (concentration killing 50% of cells) greater than 100 µM and a TGI of 60.5 µM.
